Paper PMC5386783 (Nature medicine, 2016)
Values joined by “and” are separate entries in the source; they are usually repeats but may differ in a detail not shown here. Equal values may be shown once. Each block holds one compound with its values, some of them ahead of it.

Experiments:
ZIKV [1] = assay: ZIKV NS1 expression; assay type: cell-based, Zika virus; settings: SNB-19 cells; three strains; dose-dependent
Summary of the method: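 SNB-19 cells were treated with titrated test compound 1 h before FSS-13025, PRVABC59 or MR766 (MOI 1) and harvested at 24 h for NS1 western blot. NS1/GAPDH bands were normalised to DMSO. Secreted NS1 in the medium after 24 h was measured by NS1 ELISA kit. n = 3 cultures; one-way ANOVA versus DMSO or the 0 μM group.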

ZIKV [2] = assay: ZIKV production from SNB-19 cells, focus-forming unit assay on Vero cells; assay type: cell-based, Zika virus; settings: for concentrations suppressing production of infectious ZIKV particles: PRVABC59, MOI = 0.5, 24 hours post infection
astrocytes = assay: Astrocyte viability, compound toxicity; assay type: cell-based; settings: at levels lower than 3 μM
Summary of the method: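 Cells were seeded in 96-well plates and, one day later, treated with test compound for 24–48 h without virus. Viability was then read with a CellTiter-Glo luminescent ATP substrate.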

[3] = ref WHO http://apps.who.int/medicinedocs/en/d/Jh2922e/3.1.3.html; cited from earlier work
ZIKV [4] = assay: Intracellular ZIKV RNA levels; assay type: cell-based, Zika virus; settings: read-out: IC50, intracellular ZIKV RNA levels
Summary of the method: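 SNB-19 cells, astrocytes or hNPCs (~3×10^5/well, 12-well) were treated with test compound 1 h before ZIKV (MOI 0.5–1) and harvested 24–48 h post-infection. Total RNA (500–1000 ng) was reverse-transcribed with random hexamers. SYBR qPCR used ZIKV NS1 primers, with GAPDH as the endogenous control. Fold change was calculated by ΔΔCT, normalised to control cells.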

ZIKV [5] = assay: Time-of-addition experiment in SNB-19 cells; assay type: cell-based, Zika virus; settings: PRVABC59, MOI = 1, 10 μg/ml anti-AXL antibody, 2 μM Niclosamide, 92 μM PHA-690509
Summary of the method: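 SNB-19 cells received test compound or 10 μg/ml anti-AXL antibody either 1 h before or 4 h after PRVABC59 infection (MOI 1). NS1 was detected by western blot, and NS1/GAPDH band intensities were normalised to DMSO. n = 3 cultures; one-way ANOVA versus DMSO.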

ZIKV [6] = assay: ZIKV infection and production in hNPCs and astrocytes; assay type: cell-based, Zika virus; settings: PRVABC59
Summary of the method: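 Astrocytes were treated with test compound 1 h before PRVABC59 (MOI 0.5), fixed 24 h post-infection, and immunostained for ZIKV envelope protein with DAPI. Stained cells were counted. Virus released into culture supernatant was titrated as focus-forming units on Vero cells.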

activated caspases = settings: cited from earlier work
[7] = tested on: ZIKV-induced caspase-3 activity; assay: Caspase-3/7 activity assay in ZIKV-infected SNB-19 cells; assay type: cell-based; settings: Homo sapiens, SNB-19, read-out: IC50, caspase activity
Summary of the method: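 SNB-19 cells (250/well, PDL-coated 1536-well) were grown 16 h at 37 °C/5% CO2, given pin-transferred test compound for 30 min, then ZIKV at 2 FFU/cell for 6 h. Caspase-Glo 3/7 reagent was added for 30 min at room temperature and luminescence read. Uninfected cells were 0% and infected cells 100%. Confirmation used 11-point 1:3 dilutions, n = 3, and IC50 came from curve fits.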

[8] = cited from earlier work
[9] = oral delivery, BID, × 4 days; cited from earlier work
SNB-19 cells = assay: ATP content cell viability assay in ZIKV-infected SNB-19 cells; assay type: cell-based; settings: Homo sapiens, SNB-19, read-out: IC50, cell viability
forebrain-specific hNPCs = assay type: cell-based, human
Summary of the method: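 Forebrain hNPCs were derived from iPSCs via embryoid bodies, rosettes and neurospheres. Monolayers were exposed to ZIKV FSS-13025 (MOI 0.04–0.08) ± test compound and immunostained 72 h later for ZIKV envelope, cleaved caspase-3 and DAPI; %Cas3+/DAPI cells, mean ± s.e.m., n = 3 cultures, one-way ANOVA. C1–2 iPSC forebrain organoids: exposed on day 18 for 24 h, fresh medium 9 more days, then fixed and immunostained.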

hNPC [10] = assay: hNPC proliferation after ZIKV infection with compound treatment; assay type: cell-based, human; settings: ZIKV-infected hNPCs
ZIKV [11] = assay: ZIKV production from iPSC-derived human astrocytes, FFU assay; assay type: cell-based, Zika virus; settings: read-out: IC50, ZIKV production upon infection of human astrocytes; PRVABC59
hNPC [12] = assay: hNPC proliferation in brain organoids, compound alone without ZIKV; assay type: cell-based, human; settings: PHA-690509 1 μM, Seliciclib 5 μM

IC50 (ZIKV [4]; Zika virus): 0.37 µM
SMILES: O=C(Nc1ccc([N+](=O)[O-])cc1Cl)c1cc(Cl)ccc1O [Niclosamide]
inhibition of ZIKV as measured by NS1 expression (ZIKV [1]): inhibited all three strains of ZIKV
concentrations suppressing production of infectious ZIKV particles (ZIKV [2]): sub-micromolar concentrations
toxicity, astrocyte viability (astrocytes): minimal toxicity
mutagenic, teratogenic or embryotoxic potential [3]: not been shown to be mutagenic, teratogenic or embryotoxic
inhibition of ZIKV infection by time of addition (ZIKV [5]): effectively inhibited ZIKV infection when added either 1 hour before or 4 hours after virus inoculation
ZIKV infection and production in hNPCs and astrocytes (ZIKV [6]): inhibited ZIKV infection and production

SMILES: C[C@H](NC(=O)C(=O)Nc1ccccc1C(C)(C)C)C(=O)N[C@@H](CC(=O)O)C(=O)COc1c(F)c(F)cc(F)c1F [Emricasan]
activity against activated caspases in vitro (activated caspases): sub-to nano-molar activity
IC50 [7]: 0.13 to 0.9 µM
tolerability in human trials [8]: well tolerated in human trials without significant adverse events
maximum concentration in human blood [9]: 2.36 μg/ml and 4.15 μM
overall concentration in human blood [9]: 1.90 μg/ml and 3.35 μM
IC50 (SNB-19 cells): 0.13 to 0.9 µM
suppression of ZIKV replication (ZIKV antigen) (forebrain-specific hNPCs; 2D and 3D cultures): does not suppress ZIKV replication
number of active (cleaved) caspase-3-expressing forebrain-specific hNPCs (forebrain-specific hNPCs; infected by FSS13025, monolayer and 3D organoid cultures): reduced

SMILES: CC(C)c1nn(-c2c(Cl)cccc2Cl)c2nc(Cc3ccc(OCCO)cc3)[nH]c(=O)c12 [RGB-286147]
IC50 (ZIKV [2]; read-out: IC50, ZIKV production): 0.027 µM

IC50 (ZIKV [11]): ~0.2 µM
IC50 (ZIKV [4]): 1.72 µM
SMILES: CC(=O)Nc1ccc([C@H](C)C(=O)Nc2ncc(C(C)C)s2)cc1 [PHA-690509]
inhibition of ZIKV as measured by NS1 expression (ZIKV [1]): inhibited all three strains of ZIKV
rescue of ZIKV-induced reduction in hNPC proliferation (hNPC [10]): partially rescued
concentrations suppressing production of infectious ZIKV particles (ZIKV [2]): sub-micromolar concentrations
toxicity, astrocyte viability (astrocytes): minimal toxicity
inhibition of ZIKV infection by time of addition (ZIKV [5]): effectively inhibited ZIKV infection when added either 1 hour before or 4 hours after virus inoculation
ZIKV infection and production in hNPCs and astrocytes (ZIKV [6]): inhibited ZIKV infection and production

SMILES: CC[C@H](CO)Nc1nc(NCc2ccccc2)c2ncn(C(C)C)c2n1 [Seliciclib]
rescue of ZIKV-induced reduction in hNPC proliferation (hNPC [10]): partially rescued
effect of treatment alone on hNPC proliferation in brain organoids (hNPC [12]): minimal effect
